Results as given in the RNAGym collection of RNA variant scans (doi:10.1126/science.aae0568).
Fewer inactive variants are shown than the library holds.

B1: tRNA (parent)
chain: GUUCCGUUGGCGUAAUGGUAACGCGUCUCCCUCCUAAGGAGAAGACUGCGGGUUCGAGUCCCGUACGGAACG

Variants of: B1
Experiment: yeast fitness relative to wild type (ratio to wild type); higher = fitter; tRNA-Arg(CCU), competitive growth, 37 C, YPD
Outline: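 Variants of the tRNA-Arg(CCU) gene, chemically synthesised with a 3% per-site mutation rate at 69 sites, were placed at the native genomic locus in Saccharomyces cerevisiae. The pooled strains were competed in YPD at 37°C for 24 hours in six parallel replicates. Gene amplicons from the start population and from each end population were read by 100-nucleotide paired-end sequencing. Darwinian fitness relative to wild type came from changes in genotype frequencies; genotypes needed ≥ 100 starting reads, and estimates < 0.5 were set to 0.5.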

Variant | yeast fitness
C24U C34U C49U C61U | ≤ 0.5
C24U C34U C46A G67A | ≤ 0.5
G25A C27G G41C | 0.671
C24U C33G G52C C61U | ≤ 0.5
C24U C29A U32A C46G A57C | 0.5
G25A A65U | 0.981
G25A C30G A57G | 0.582
C24U G39C | 0.735
C24U G39A | 0.875
G25A A40C C66U A70C | ≤ 0.5
C24U C31U C49U A70U | 0.64
C24U G67C G68A | 0.587
C24U C31A C49U A57C | ≤ 0.5
G25A A45G G50C A69C | 0.526
C24U C33U G44C | 0.633
G25A A42U A43C G44A | 0.764
C24U C27U G50C | ≤ 0.5
G25A C27U U53C A70G | ≤ 0.5
C24U A43U C55G | 0.588
C24U A45G A57G | 0.787
C24U C31G U64C | 0.572
C24U C31A U54G | 0.75
G25A A69C | 1.02
C24U G50A | 0.844

Variant | yeast fitness
C24U C30A A65G | ≤ 0.5
C24U U28G C33G C34U A36G A40G | 0.596
C24U C62A | 0.684
C24U G25A C30U C46A C55G C60A | ≤ 0.5
C24U C31A A57C | 0.704
G25A C30A G38A A43G C46U A57U | 0.614
G25A A45C | 0.957
G25A A45G | 0.961
C24U C29U A42G U59C | ≤ 0.5
G25A C29U C49U A65C | ≤ 0.5
C24U U32A G38A A57U | ≤ 0.5
C24U C34U A69C | 0.502
C24U G44A U54G G67A | ≤ 0.5
G25A C30U | 1
C24U C27A C30U | 0.597
C24U C34U A40G C55G | ≤ 0.5
C24U U35A A40G | 0.576
C24U G58A A65C | 0.707
C24U C31U C49U | 0.874
C24U C55G A70U | 0.698
C24U C31A C55G A57U | 0.532
C24U U26C G68A | 0.566
C24U U35C A70U | 0.541
G25A C29A A57C A70G | ≤ 0.5

Variant | yeast fitness
C24U C55A U59G A65C | ≤ 0.5
C24U C49U | 0.969
C24U C49A | 0.716
C24U U32C A69U | 0.818
C24U U35G C46A | ≤ 0.5
C24U C30U G38C | 0.55
C24U A45G G68C | 0.641
C24U G56C | 0.792
G25A A36G A45C | 0.929
C24U C30A | 0.898
C24U C30G | 0.836
C24U C31G C46U | 0.562
C24U C33U G41A C61U | ≤ 0.5
C24U C30U G63A | 0.502
C24U C34G C62U | 0.584
C24U U53A C66U A70U | ≤ 0.5
G25A A37G | 0.699
G25A A37U | 0.652
G25A A37C | 0.757
C24U C27U A43C U47C | 0.618
C24U C31G G44A | 0.508
C24U U26G C61G | ≤ 0.5
C24U C49G G56C G58A | 0.57
C24U C34G A45U G68C | ≤ 0.5

Variant | yeast fitness
C24U U32G G52C G63A G68C | ≤ 0.5
C24U G51A A57U | ≤ 0.5
G25A C29U A45U G58C | 0.772
C24U C46U A70U | 0.75
C24U C27A C30U G63U | ≤ 0.5
C24U C61G C66U A69U | 0.539
C24U G25C C46U G50C | ≤ 0.5
C24U C27G U59A A70G | ≤ 0.5
C24U U28C G52C C60G | 0.524
C24U G44A U54C | 0.726
C24U G48A U64A | ≤ 0.5
C24U C30G C61U A65U C66U | ≤ 0.5
C24U G25C C61A | ≤ 0.5
C24U G52A A57C | ≤ 0.5
C24U U32A C33G C60U A69G | ≤ 0.5
G25A C30U U54A | 0.533
C24U U35G A42G G51A | ≤ 0.5
G25A | 0.984
C24U U53C C60G | ≤ 0.5
G25A C29A | 0.609
G25A A42G | 0.89
G25A A42U | 0.813
C24U C30U C34U G52A | ≤ 0.5
C24U U28G C33G C34U A36G A40G A70C | ≤ 0.5

Variant | yeast fitness
C24U C27A U53A C66U | ≤ 0.5
C24U U26C A65C | 0.695
G25A C29U A69C | 0.807
C24U C29U A42G C55U | ≤ 0.5
C24U U59C | 0.879
C24U U59G | 0.712
C24U C27U A43C | 1.04
C24U G51C C55U | ≤ 0.5
G25A A45U A69U | 0.806
C24U C31G A43G | 0.69
G25A C30A C34A A69C | ≤ 0.5
C24U U26A U28G U54G | 0.545
C24U G41C C49A | 0.778
C24U C33G C34U | 0.672
G25A A43C A70G | 0.745
C24U C49U U54G G67A | ≤ 0.5
C24U C61U | 0.881
C24U C61G | 0.598
C24U C61A | 0.612
C24U G38C G52C | ≤ 0.5
C24U C34U A40G G50A C55G | ≤ 0.5
C24U C34U C46A | ≤ 0.5
C24U C34U C46U | ≤ 0.5
C24U U32G A40U A65C | ≤ 0.5

Variant | yeast fitness
C24U A45U C55U | 0.569
C24U C34U | 0.688
C24U C34G | 0.72
C24U U26A U28G U54G C61U | ≤ 0.5
G25A C29U C31U | 0.57
G25A C29U C31G | ≤ 0.5
C24U G56A G67A | 0.731
C24U C60A | 0.527
G25A A37U C61A | 0.616
G25A A45C U53C C55U G56C | ≤ 0.5
C24U C62G U64G | ≤ 0.5
G25A A40U C49U C60A G63A | 0.507
C24U U35C C66U | ≤ 0.5
C24U C49U A65U | 0.577
C24U C60G A70C | 0.562
C24U A45U A69U | 0.78
C24U C31G G44A U64A | ≤ 0.5
C24U U35A | 0.806
C24U C31A C34A G56C | ≤ 0.5
C24U A43C C60A | ≤ 0.5
C24U A69U A70C | 0.756
C24U C46A C55U G58C | 0.793
G25A A43U G56A | 0.718
C24U G44C G58C | 0.995

Variant | yeast fitness
C24U C61U U64C | 0.697
C24U C34U G56C A57G G68U | ≤ 0.5
C24U C31U G68U | 0.544
G25A A43C C66A | 0.581
G25A C30U C62U | 0.583
C24U C34A G39A | 0.535
C24U C31G C34G A43U G68C A69G | ≤ 0.5
C24U A45G C46G C55G | 0.588
C24U G48C C62A | 0.579
C24U C27G A65C | ≤ 0.5
C24U C33U | 0.747
C24U C33A A40G | 0.513
C24U A57C C61A A70G | ≤ 0.5
C24U G39C C61U | 0.549
C24U U47A C66U | ≤ 0.5
C24U C29U A36C A42U A57U | 0.518
C24U C29G C33U A57G | ≤ 0.5
C24U A43U U47C | 0.794
G25A A37U G56A C66U | ≤ 0.5
C24U U26G A43G A70U | 0.597
C24U A43C C49U G51U | ≤ 0.5
C24U A45C C61G | ≤ 0.5
C24U G25C C30U A45U C49G A65U | ≤ 0.5
